Data taken from ChEMBL document CHEMBL1156595, “Studies on the antifungal properties of N-thiolated beta-lactams” (2008).

Experiments:
Assay type in all cases: functional
[1] = tested on: Cyberlindnera jadinii; test: Antifungal activity against Candida utilis ATCC 29950 assessed as growth inhibition zone at 50 ug after 24 by Kirby-Bauer agar diffusion assay; settings: Williopsis jadinii, read-out: IZ
Procedure, shortened: (§1)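 Disk diffusion on yeast nitrogen base agar, swabbed with a McFarland 0.5 suspension in saline. 6 mm cellulose disks carried 10 µL of a 5 mg/mL CH2Cl2 stock (50 ug per disk), air-dried, three disks per plate. Plates were sealed and incubated 24 h at 37°C. Cleared inhibition zones were measured and averaged over triplicates.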

[2] = tested on: Candida albicans; test: Antifungal activity against Candida albicans ATCC 2091 assessed as growth inhibition zone at 50 ug after 24 hrs by Kirby-Bauer agar diffusion assay; settings: ATCC 2091, 24 h, read-out: IZ; procedure, shortened: as §1
[3] = tested on: Clavispora lusitaniae; test: Antifungal activity against Candida lusitaniae ATCC 34449 assessed as growth inhibition zone at 50 ug after 24 by Kirby-Bauer agar diffusion assay; settings: read-out: IZ; procedure, shortened: as §1
[4] = tested on: Nakaseomyces glabratus; test: Antifungal activity against Candida glabrata ATCC 15126 assessed as growth inhibition zone at 50 ug after 24 hrs by Kirby-Bauer agar diffusion assay; settings: ATCC 15126, 24 h, read-out: IZ; procedure, shortened: as §1
[5] = tested on: Candida parapsilosis; test: Antifungal activity against Candida parapsilosis ATCC 22019 assessed as growth inhibition zone at 50 ug after 24 hrs by Kirby-Bauer agar diffusion assay; settings: Lodderomyces parapsilosis, ATCC 22019, 24 h; read-out: IZ; procedure, shortened: as §1
[6] = tested on: Pichia kudriavzevii; test: Antifungal activity against Candida krusei ATCC 14243 assessed as growth inhibition zone at 50 ug after 24hrs by Kirby-Bauer agar diffusion assay; settings: ATCC 14243, 24 h, read-out: IZ; procedure, shortened: as §1
[7] = tested on: Kluyveromyces marxianus; test: Antifungal activity against Candida kefyr ATCC 20409 assessed as growth inhibition zone at 50 ug after 24 hrs by Kirby-Bauer agar diffusion assay; settings: ATCC 20409, 24 h, read-out: IZ; procedure, shortened: as §1
[8] = tested on: Candida tropicalis; test: Antifungal activity against Candida tropicalis clinical isolate assessed as growth inhibition zone at 50 ug after 24 hrs by Kirby-Bauer agar diffusion assay; settings: read-out: IZ; procedure, shortened: as §1

Row | SMILES | zone of inhibition at 50 µg/disc [1] [mm] | zone of inhibition at 50 µg/disc [2] [mm] | zone of inhibition at 50 µg/disc [3] [mm] | zone of inhibition at 50 µg/disc [4] [mm] | zone of inhibition at 50 µg/disc [5] [mm] | zone of inhibition at 50 µg/disc [6] [mm] | zone of inhibition at 50 µg/disc [7] [mm] | zone of inhibition at 50 µg/disc [8] [mm]
1 | CSN1C(=O)[C@H](OC(C)=O)[C@@H]1/C=C/c1ccccc1 | 13 | 0 | 0 | 14 | 0 | 0 | 12 | 0
2 | CO[C@H]1C(=O)N(SC)[C@H]1c1ccc(F)cc1 |  | 16 | 0 | 0 | 21 | 0 |  | 0
3 | CO[C@H]1C(=O)N(SC)[C@H]1c1ccc(Br)cc1 | 17 | 25 | 17 | 19 | 23 | 0 | 17 | 20
4 | CO[C@H]1C(=O)N(SC)[C@H]1c1ccc(Cl)cc1 | 0 | 0 | 14 | 0 | 0 | 0 | 10 | 0
5 | CSN1C(=O)[C@H](Oc2ccccc2)[C@@H]1/C=C/c1ccccc1 | 0 | 0 | 0 | 9 | 0 | 0 | 0 | 0
6 | CO[C@H]1C(=O)N(SC)[C@H]1c1ccccc1F | 14 | 15 | 0 | 0 | 19 | 0 | 15 | 0
7 | CO[C@H]1C(=O)N(SC)[C@H]1/C=C/c1ccccc1 | 19 | 27 | 14 | 16 | 13 | 0 | 14 | 14
8 | CO[C@H]1C(=O)N(SC)[C@H]1CCc1ccccc1 | 28 | 34 | 15 | 20 | 14 | 0 | 24 | 17
9 | CO[C@H]1C(=O)N(SC)[C@H]1c1cc(F)cc(F)c1F | 16 | 18 | 17 | 11 | 22 | 0 | 15 | 24
10 | CO[C@H]1C(=O)N(SC)[C@H]1c1cc(F)c(F)c(F)c1 | 29 | 25 | 25 | 18 | 34 | 0 | 17 | 19
11 | CCC(C)SN1C(=O)[C@H](OC)[C@@H]1c1ccccc1Cl (stereo partly drawn) | 0 | 16 | 0 | 0 | 0 | 0 | 0 | 13
12 | CO[C@H]1C(=O)N(SC)[C@H]1c1ccc(I)cc1 | 20 | 16 | 20 | 22 | 25 | 0 | 19 | 12
13 | CO[C@H]1C(=O)N(SC)[C@H]1c1cccc(F)c1 | 16 | 14 | 0 | 0 | 22 | 0 | 13 | 0
14 | CO[C@H]1C(=O)N(SC)[C@H]1c1ccccc1Br | 25 | 25 | 19 | 17 | 40 | 0 | 13 | 21
15 | CO[C@H]1C(=O)N(SC)[C@H]1c1cccc(Br)c1 | 14 | 20 | 15 | 17 | 18 | 0 | 14 | 18
16 | CSN1C(=O)[C@@H](OC(C)=O)[C@H]1c1ccccc1 | 16 | 14 | 10 | 0 | 0 | 0 | 0 | 11
17 | CO[C@H]1C(=O)N(SC)[C@H]1c1ccccc1I | 15 | 16 | 17 | 20 | 22 | 0 | 15 | 15
18 | CO[C@H]1C(=O)N(SC)[C@H]1c1cc(F)c(F)cc1F | 14 | 25 | 14 | 14 | 22 | 0 | 16 | 20
19 | CO[C@H]1C(=O)N(SC)[C@H]1c1ccc(Cl)cc1Cl | 21 | 27 | 22 | 32 | 31 | 0 | 28 | 23
20 | CSN1C(=O)[C@H](Oc2ccccc2)[C@@H]1CCc1ccccc1 | 21 | 25 | 14 | 18 | 14 | 0 | 19 | 19
21 | CSN1C(=O)[C@H](OC(C)=O)[C@@H]1c1ccccc1 | 16 | 14 | 15 | 0 | 0 | 0 | 9 | 15
22 | CSN1C(=O)[C@H](OC(C)=O)[C@@H]1CCc1ccccc1 | 0 | 0 | 0 | 15 | 0 | 0 | 13 | 0
23 | CO[C@H]1C(=O)N(SC)[C@H]1c1cccc(Cl)c1 | 19 | 23 | 13 | 21 | 28 | 0 | 13 | 20
24 | CO[C@H]1C(=O)N(SC)[C@H]1c1cccc(I)c1 | 15 | 14 | 19 | 19 | 22 | 0 | 15 | 14
25 | CO[C@H]1C(=O)N(SC)[C@H]1c1cc(Cl)cc(Cl)c1Cl | 19 | 23 | 23 | 31 | 26 | 0 | 30 | 22
